According to ChEMBL document CHEMBL6096655, “Discovery of a novel, selective CK2 inhibitor class with an unusual basic scaffold” (Eur J Med Chem, 2025):
The source made the active and inactive calls. The rule behind the calls is not given here.

Columns and labels:
786-0 [1] = experiment: Antiproliferative activity against human 786-0 cells assessed as inhibition of cell growth at 30 uM measured after 3 to 4 days by MTT assay relative to control; assay type: functional; settings: time 3-4 day
Summary of the method: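 786-O cells (RPMI, 10% FCS) seeded at 5000 per well and left overnight. Compound was added at a single 30 µM concentration in 1% FCS medium (DMSO max. 0.2%). Cells grew 3–4 days at 37 °C, 5% CO₂, with no medium change, and were read by MTT. Percent inhibition is the mean of duplicates that differed by ≤10%.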

[2] = Upregulation of PARP cleavage in human U-937 cells by measuring signal 1 at 5 uM measured after 48 hrs by immunoblot analysis; assay type: functional
Summary of the method: (§1)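 U937 cells exposed to compound or DMSO for 48 h, then lysed in Laemmli buffer. Lysates were run on 8–16% gradient SDS-PAGE, semi-dry blotted to PVDF and probed for PARP. Detection used IR-fluorescent secondary antibodies. The cleaved/uncleaved PARP signal ratio was obtained by densitometry. Results are representative of two independent experiments.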

U-937 = experiment: Antiproliferative activity against human U-937 cells assessed as inhibition of cell growth measured after 3 to 4 days by MTT assay; assay type: functional; settings: time 3-4 day
Summary of the method: (§2)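 786-O or U937 cells grown in RPMI with 2 mM L-glutamine, 1% pen/strep and 10% FCS. Cells were seeded at 5000 per well and left overnight, then switched to 1% FCS medium containing compound or DMSO (max. 0.2% final). Growth ran 3–4 days at 37 °C in 5% CO₂ without medium change, followed by MTT read-out. GI50 is the mean ± SD of at least two independent experiments.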

786-0 [3] = experiment: Induction of cell death in human 786-0 cells assessed as cell viability at 5 uM measured after 11 hrs by CellCyteX live-cell microscopy analysis; assay type: functional, cell-based
Summary of the method: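 786-O cells seeded at 3×10³ per well and grown 24 h. Compound was then added in culture medium containing 125 nM Cytotox Green, at 0.2% (v/v) final DMSO, and kept at 37 °C in 5% CO₂. Green fluorescence images of dead cells were taken every 3 h by live-cell microscopy and normalized to the DMSO control. Results are representative of three independent measurements.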

786-0 [4] = experiment: Antiproliferative activity against human 786-0 cells assessed as inhibition of cell growth measured after 3 to 4 days by MTT assay; assay type: functional; settings: time 3-4 day; summary of the method: as §2
[5] = Antiproliferative activity against HEK293 cells assessed as inhibition of cell growth measured after 3 to 4 days by MTT assay; assay type: toxicity, cell-based; settings: human, time 3-4 day
Summary of the method: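 HEK293 cells grown in DMEM with 2 mM L-glutamine, 1% pen/strep and 10% FCS. Cells were seeded at 5000 per well, left overnight, then given medium with 1% FCS plus compound or DMSO (max. 0.2% final). They were grown 3–4 days at 37 °C in 5% CO₂ with no medium change, and growth was read by MTT.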

[6] = Upregulation of PARP cleavage in human U-937 cells by measuring signal 2 at 2 uM measured after 48 hrs by immunoblot analysis; assay type: functional
Summary of the method: (§3)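 U937 lymphoma cells grown in RPMI with 2 mM L-glutamine, 1 % pen/strep and 10 % FCS; exposed to compound or DMSO solvent control for 48 h. Total cellular proteins harvested and immunoblotted with an antibody against phosphorylated CK2-substrate motifs and for PARP. Read-out is the densitometric ratio of cleaved to uncleaved PARP signal. Representative of two independent experiments.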

HCT-116 = experiment: Antiproliferative activity against human HCT-116 cells measured after 72 hrs by alamar blue staining based fluorescence assay; assay type: functional
[7] = Upregulation of PARP cleavage in human U-937 cells by measuring signal 1 at 2 uM measured after 48 hrs by immunoblot analysis; assay type: functional; summary of the method: as §1
[8] = molecular target: Signal transducer and activator of transcription 3 (Homo sapiens) (UniProt P40763); experiment: Inhibition of STAT3 phosphorylation in human 786-O cells at 10 uM measured after 48 hrs by immunoblot analysis relative to control
[9] = Upregulation of PARP cleavage in human U-937 cells by measuring signal 2 at 5 uM measured after 48 hrs by immunoblot analysis; assay type: functional; summary of the method: as §3
[10] = molecular target: Eukaryotic translation initiation factor 2 subunit 2 (Homo sapiens) (UniProt P20042); experiment: Inhibition of eIF2beta phosphorylation in human 786-O cells at 10 uM measured after 48 hrs by immunoblot analysis relative to control
[11] = Upregulation of PARP cleavage in human U-937 cells by measuring signal 2 at 10 uM measured after 48 hrs by immunoblot analysis; assay type: functional; summary of the method: as §1
[12] = molecular target: T1, Hsp90 co-chaperone Cdc37 (Homo sapiens) (UniProt Q16543); experiment: Inhibition of CDC37 phosphorylation in human 786-O cells at 10 uM measured after 48 hrs by immunoblot analysis relative to control
T1 sequence (whole entry): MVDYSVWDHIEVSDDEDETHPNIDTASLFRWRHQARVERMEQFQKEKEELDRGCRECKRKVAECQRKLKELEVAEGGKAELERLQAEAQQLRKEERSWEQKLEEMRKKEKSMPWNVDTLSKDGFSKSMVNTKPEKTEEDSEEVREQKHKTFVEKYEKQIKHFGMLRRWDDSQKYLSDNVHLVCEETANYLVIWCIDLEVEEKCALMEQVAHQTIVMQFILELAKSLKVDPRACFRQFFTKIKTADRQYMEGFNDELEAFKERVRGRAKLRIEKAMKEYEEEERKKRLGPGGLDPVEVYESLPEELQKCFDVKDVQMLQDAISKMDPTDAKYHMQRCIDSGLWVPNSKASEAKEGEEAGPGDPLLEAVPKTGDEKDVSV

[13] = molecular target: T2, Casein kinase II subunit alpha (Homo sapiens, UniProt P68400); experiment: Inhibition of CK2alpha (unknown origin)
Target sequence in this assay (P68400 whole entry): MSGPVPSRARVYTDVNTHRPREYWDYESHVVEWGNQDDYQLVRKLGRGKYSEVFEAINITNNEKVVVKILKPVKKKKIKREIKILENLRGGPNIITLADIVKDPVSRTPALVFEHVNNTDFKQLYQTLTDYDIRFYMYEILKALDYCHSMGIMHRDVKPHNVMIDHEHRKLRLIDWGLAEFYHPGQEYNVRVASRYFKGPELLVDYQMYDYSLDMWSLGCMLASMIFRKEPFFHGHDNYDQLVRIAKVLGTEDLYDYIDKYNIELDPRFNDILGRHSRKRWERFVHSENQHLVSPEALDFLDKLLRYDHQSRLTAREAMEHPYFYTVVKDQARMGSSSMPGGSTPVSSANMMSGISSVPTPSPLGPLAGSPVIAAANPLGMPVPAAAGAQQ

[14] = molecular target: T2, Casein kinase II subunit alpha; experiment: Inhibition of CK2alpha (unknown origin) assessed as residual activity at 5 uM relative to control
Target sequence in this assay (P68400 whole entry, looked up): as the sequence (P68400 whole entry) above

Sequence of Eukaryotic translation initiation factor 2 subunit 2 (Homo sapiens) (P20042 whole entry): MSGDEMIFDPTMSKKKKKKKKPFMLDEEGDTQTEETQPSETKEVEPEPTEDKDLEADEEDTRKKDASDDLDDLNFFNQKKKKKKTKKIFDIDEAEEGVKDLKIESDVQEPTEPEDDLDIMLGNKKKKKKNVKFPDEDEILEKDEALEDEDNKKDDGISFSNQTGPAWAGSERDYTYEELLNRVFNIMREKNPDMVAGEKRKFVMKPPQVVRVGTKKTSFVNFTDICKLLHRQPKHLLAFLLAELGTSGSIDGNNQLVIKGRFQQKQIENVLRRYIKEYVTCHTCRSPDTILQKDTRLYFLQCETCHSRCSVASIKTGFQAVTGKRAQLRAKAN
Sequence of Signal transducer and activator of transcription 3 (Homo sapiens) (P40763 whole entry): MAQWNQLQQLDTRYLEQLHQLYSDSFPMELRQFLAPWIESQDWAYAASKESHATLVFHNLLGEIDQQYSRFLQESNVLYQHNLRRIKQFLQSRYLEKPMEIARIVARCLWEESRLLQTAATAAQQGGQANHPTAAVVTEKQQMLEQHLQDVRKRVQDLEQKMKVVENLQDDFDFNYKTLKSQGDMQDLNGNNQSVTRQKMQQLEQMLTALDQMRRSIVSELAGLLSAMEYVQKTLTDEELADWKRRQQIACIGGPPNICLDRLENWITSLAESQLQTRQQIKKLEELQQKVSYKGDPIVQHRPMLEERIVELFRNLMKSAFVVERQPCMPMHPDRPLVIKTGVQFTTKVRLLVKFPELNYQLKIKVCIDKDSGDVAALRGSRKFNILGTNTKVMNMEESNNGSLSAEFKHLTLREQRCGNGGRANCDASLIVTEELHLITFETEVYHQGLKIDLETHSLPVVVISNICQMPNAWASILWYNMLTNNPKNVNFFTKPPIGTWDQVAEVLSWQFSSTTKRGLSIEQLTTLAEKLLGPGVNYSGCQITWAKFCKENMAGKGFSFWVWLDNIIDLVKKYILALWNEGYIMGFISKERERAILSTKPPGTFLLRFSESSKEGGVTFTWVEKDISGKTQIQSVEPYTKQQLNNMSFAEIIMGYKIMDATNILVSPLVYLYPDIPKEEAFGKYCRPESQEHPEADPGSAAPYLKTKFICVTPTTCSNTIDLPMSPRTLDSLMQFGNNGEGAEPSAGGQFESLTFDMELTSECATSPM

Fc1ccccc1N1CCN(c2ncnc3sc4c(c23)CCNC4)CC1
inhibition at 30 µM (786-0 [1]): 35.8%

COc1ccccc1N1CCN(c2ncnc3sc4c(c23)CCNC4)CC1
inhibition at 30 µM (786-0 [1]): 36.7%

CCC(=O)Nc1cc(Nc2cc(NC3CC3)n3ncc(C#N)c3n2)ccc1C
Activity [2]: 91%
GI50 (U-937): 1.8 µM
Activity (786-0 [3]): Not active; Compound Showed Poor Efficacy To Induce Cell Death
GI50 (786-0 [4]): 5.7 µM
GI50 [5]: > 30 µM
Activity [6]: 0%
GI50 (HCT-116): > 10 µM

Brc1ccccc1/C=N/Nc1ncnc2sc3c(c12)CCNC3
GI50 (786-0 [4]): 6.6 µM
inhibition at 30 µM (786-0 [1]): 99.2%

COc1ccc(N2CCN(c3ncnc4sc5c(c34)CCNC5)CC2)cc1
inhibition at 30 µM (786-0 [1]): 27.7%

Cc1ccc(N2CCN(c3ncnc4sc5c(c34)CCNC5)CC2)cc1
GI50 (786-0 [4]): 14.7 µM
inhibition at 30 µM (786-0 [1]): 78.2%

Fc1cccc(N2CCN(c3ncnc4sc5c(c34)CCNC5)CC2)c1
GI50 (786-0 [4]): 15 µM
inhibition at 30 µM (786-0 [1]): 74.6%

Cc1ccccc1N1CCN(c2ncnc3sc4c(c23)CCNC4)CC1
GI50 (786-0 [4]): 30 µM
inhibition at 30 µM (786-0 [1]): 52.1%

O=C(O)c1ccc2c(c1)nc(Nc1cccc(Cl)c1)c1ccncc12 [SILMITASERTIB]
Activity [2]: 88%
Activity [7]: 82%
GI50 (U-937): 4 µM
Activity (786-0 [3]): Not active; Compound Showed Poor Efficacy To Induce Cell Death
GI50 (786-0 [4]): 5.5 µM
inhibition [8]: 100%
inhibition (786-0 [1]): inactive
GI50 [5]: > 30 µM
Activity [9]: 91%
Activity [6]: 0%
inhibition [10]: 96%
Activity [11]: 39%
inhibition [12]: 73%

c1ccc(N2CCN(c3ncnc4sc5c(c34)CCNC5)CC2)cc1
inhibition at 30 µM (786-0 [1]): 15.9%

Cc1cccc(N2CCN(c3ncnc4sc5c(c34)CCNC5)CC2)c1
inhibition at 30 µM (786-0 [1]): 47.2%

COc1cccc(N2CCN(c3ncnc4sc5c(c34)CCNC5)CC2)c1
GI50 (786-0 [4]): 29.5 µM
inhibition at 30 µM (786-0 [1]): 50.2%

Cc1nc2c(Br)c(Br)c(Br)c(Br)c2n1CCCN
IC50 [13]: 0.15 µM
Activity [14]: 23%

Fc1ccc(N2CCN(c3ncnc4sc5c(c34)CCNC5)CC2)cc1
inhibition at 30 µM (786-0 [1]): 25.3%
